Measured values reported in ChEMBL document CHEMBL1828531, “Pyrazol-3-propanoic acid derivatives as novel inhibitors of leukotriene biosynthesis in human neutrophils” (Eur J Med Chem, 2011).

Columns and labels:
[1] = biological target: T1, Polyunsaturated fatty acid 5-lipoxygenase (Homo sapiens) (UniProt P09917); assay: Inhibition of recombinant human 5-Lipoxygenase expressed in Escherichia coli lysate assessed as residual activity at 10 uM after 10 mins by HPLC analysis
T1 sequence (whole entry): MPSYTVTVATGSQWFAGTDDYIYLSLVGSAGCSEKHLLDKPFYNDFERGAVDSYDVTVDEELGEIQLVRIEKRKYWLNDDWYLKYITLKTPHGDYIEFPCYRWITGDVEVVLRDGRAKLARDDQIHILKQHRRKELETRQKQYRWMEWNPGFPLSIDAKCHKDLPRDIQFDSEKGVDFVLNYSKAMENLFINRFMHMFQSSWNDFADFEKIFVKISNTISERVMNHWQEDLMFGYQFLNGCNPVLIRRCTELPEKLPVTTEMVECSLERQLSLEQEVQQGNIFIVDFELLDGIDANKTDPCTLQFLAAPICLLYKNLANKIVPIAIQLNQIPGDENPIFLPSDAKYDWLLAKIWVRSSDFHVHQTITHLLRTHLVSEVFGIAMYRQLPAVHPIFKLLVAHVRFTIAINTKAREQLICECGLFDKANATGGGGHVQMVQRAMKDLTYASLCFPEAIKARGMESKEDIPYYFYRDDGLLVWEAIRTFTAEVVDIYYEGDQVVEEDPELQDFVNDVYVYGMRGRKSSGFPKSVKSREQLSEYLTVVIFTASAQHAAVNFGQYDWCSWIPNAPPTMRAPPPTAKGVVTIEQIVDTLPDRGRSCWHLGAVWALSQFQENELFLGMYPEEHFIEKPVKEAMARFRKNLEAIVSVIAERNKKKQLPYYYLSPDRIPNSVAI
Procedure, shortened: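 Human 5-LO expressed at 30 °C in E. coli MV1190 (pT3-5LO); lysate 40,000 g supernatant in PBS pH 7.4 with 1 mM EDTA. Preincubated with compound 10 min at 4 °C, warmed 30 s at 37 °C. Started with 2 mM CaCl2 plus 20 µM AA, 10 min at 37 °C. Methanol stop, HPLC. Residual % versus 0.3% DMSO vehicle, n = 3–5.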

[2] = biological target: T2, Polyunsaturated fatty acid lipoxygenase ALOX15 (Homo sapiens) (UniProt P16050); assay: Inhibition of 15-Lipoxygenase-mediated 15-HETE in human neutrophil assessed as residual activity at 30 uM after 15 mins by HPLC analysis
T2 sequence (whole entry): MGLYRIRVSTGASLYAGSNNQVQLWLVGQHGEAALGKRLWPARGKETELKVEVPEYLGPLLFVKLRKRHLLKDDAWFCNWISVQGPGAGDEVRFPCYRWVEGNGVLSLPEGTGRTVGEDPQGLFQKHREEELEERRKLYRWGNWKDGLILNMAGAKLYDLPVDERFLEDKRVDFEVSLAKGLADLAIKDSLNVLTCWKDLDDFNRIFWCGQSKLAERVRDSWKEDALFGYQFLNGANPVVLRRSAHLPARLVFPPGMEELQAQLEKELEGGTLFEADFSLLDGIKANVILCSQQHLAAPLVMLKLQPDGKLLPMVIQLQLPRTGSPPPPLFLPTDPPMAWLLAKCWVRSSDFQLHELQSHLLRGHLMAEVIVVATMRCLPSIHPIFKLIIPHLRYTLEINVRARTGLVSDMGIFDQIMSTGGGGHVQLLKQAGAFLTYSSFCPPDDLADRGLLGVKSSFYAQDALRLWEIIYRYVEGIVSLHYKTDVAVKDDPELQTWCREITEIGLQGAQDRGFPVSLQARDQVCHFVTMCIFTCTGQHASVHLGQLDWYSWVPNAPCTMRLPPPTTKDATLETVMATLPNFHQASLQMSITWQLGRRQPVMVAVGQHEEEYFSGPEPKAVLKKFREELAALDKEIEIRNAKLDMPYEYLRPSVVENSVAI
Procedure, shortened: (§1)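 Freshly isolated human blood neutrophils, 5 × 10^6/mL in PBS pH 7.4 with 1 mg/mL glucose and 1 mM CaCl2, preincubated with compound 15 min at RT. Stimulated with 2.5 µM A23187 plus 20 µM AA for 10 min at 37 °C. Stopped with methanol/HCl, PGB1 internal standard. 12-HETE or 15-HETE measured by HPLC. Residual activity tested at 30 µM.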

[3] = biological target: T3, Polyunsaturated fatty acid lipoxygenase ALOX15 (Homo sapiens, UniProt P16050); assay: Inhibition of 15-Lipoxygenase-mediated 15-HETE in human neutrophil after 15 mins by HPLC analysis; procedure, shortened: as §1
T3 sequence (P16050 whole entry): T2 sequence (whole entry)

Compound	Activity [1] [%]	Activity [2] [%]	IC50 [3] [µM]
CCOC(=O)C1CCN(C(=O)CCc2cc(-c3ccc(C)cc3)n(-c3ccccc3)n2)CC1	102	196	> 10
Cc1ccc(-c2cc(CCC(=O)N3CCN(Cc4ccc(C(C)(C)C)cc4)CC3)nn2-c2ccc3ccccc3n2)cc1	51.5	145	> 10
Cc1ccc(-c2cc(CCC(=O)Oc3ccc(C(C)C)cc3)nn2-c2ccc3ccccc3n2)cc1	79.6	92	> 10
CC(C)(C)c1ccc(CN2CCN(C(=O)CCc3cc(-c4ccc(F)cc4)n(-c4ccc(Cl)nn4)n3)CC2)cc1	55.3	175	> 10
Cc1ccc(-c2cc(CCC(=O)Oc3ccc(C(C)C)cc3)nn2-c2ccccc2)cc1	95.3	124	> 10
CCOC(=O)C1CCN(C(=O)CCc2cc(-c3ccc(C)cc3)n(-c3ccc4ccccc4n3)n2)CC1	69.9	149	> 10
Cc1ccc(-c2cc(CCC(=O)N3CCN(Cc4ccc(C(C)(C)C)cc4)CC3)nn2-c2ccccc2)cc1	85.6	261	> 10
Cc1ccc(-c2cc(CCC(=O)Oc3ccc(C(C)C)cc3)nn2-c2ccc(Cl)nn2)cc1	92.7	–	–
CCOC(=O)C1CCN(C(=O)CCc2cc(-c3ccc(C(F)(F)F)cc3)n(-c3ccc(Cl)nn3)n2)CC1	72.6	71	> 10
